Test results: ChEMBL document CHEMBL3792315, “Potent, Selective, and CNS-Penetrant Tetrasubstituted Cyclopropane Class IIa Histone Deacetylase (HDAC) Inhibitors” (ACS Med Chem Lett, 2016)
Values belong to the molecule of their own block, whether it stands above or below them.

Tests used:
[1] = Apparent permeability across apical to basolateral side in MDCK cells expressing MDR1; format: ADME, cell-based, Canis lupus familiaris; conditions: dog
[2] = Tmax in C57Bl/6 mouse brain at 10 mg/kg, po; format: ADME, organism-based
In short: (§1)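 A single 10 mg/kg oral gavage dose was given to fed male C57Bl/6 mice. Concentrations were measured in plasma, brain and muscle to derive Cmax, Tmax and AUC, with Cmax and AUC normalised to dose.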

[3] = Volume of distribution at steady state in C57Bl/6 mouse plasma at 1 mg/kg, iv; format: ADME, organism-based; conditions: read-out: Vdss
In short: (§2)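 Fed male C57Bl/6 mice were dosed intravenously, and plasma was sampled to derive half-life, plasma clearance and steady-state volume of distribution. The iv dose differed per compound (5, 1 or 2.5 mg/kg).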

[4] = tested on: Brain; assay: Dose normalized AUC in C57Bl/6 mouse brain at 10 mg/kg, po; format: ADME, organism-based; conditions: in vivo; in short: as §1
[5] = tested on: Muscle tissue; assay: Dose normalized AUC in C57Bl/6 mouse muscle at 10 mg/kg, po; format: ADME, organism-based; conditions: in vivo; in short: as §1
[6] = Tmax in C57Bl/6 mouse muscle at 10 mg/kg, po; format: ADME, organism-based, Muscle tissue; in short: as §1
[7] = tested on: Plasma; assay: Dose normalized AUC in C57Bl/6 mouse plasma at 10 mg/kg, po; format: ADME, organism-based; conditions: in vivo; in short: as §1
[8] = tested on: Plasma; assay: Dose normalized Cmax in C57Bl/6 mouse plasma at 10 mg/kg, po; format: ADME, organism-based; conditions: in vivo; in short: as §1
[9] = Tmax in C57Bl/6 mouse plasma at 10 mg/kg, po; format: ADME, organism-based; in short: as §1
[10] = tested on: Brain; assay: Dose normalized Cmax in C57Bl/6 mouse brain at 10 mg/kg, po; format: ADME, organism-based; conditions: in vivo; in short: as §1
[11] = Oral bioavailability in C57Bl/6 mouse plasma at 10 mg/kg; format: ADME, organism-based
[12] = tested on: Muscle tissue; assay: Dose normalized Cmax in C57Bl/6 mouse muscle at 10 mg/kg, po; format: ADME, organism-based; conditions: in vivo; in short: as §1
[13] = Volume of distribution at steady state in C57Bl/6 mouse plasma at 2.5 mg/kg, iv; format: ADME, organism-based; conditions: read-out: Vdss; in short: as §2
[14] = Volume of distribution at steady state in C57Bl/6 mouse plasma at 5 mg/kg, iv; format: ADME, organism-based; conditions: read-out: Vdss; in short: as §2

Papp A→B [1]: 12.9 ×10⁻⁶ cm/s
SMILES: O=C(NO)[C@@H]1[C@H](c2ccccc2)[C@H]1c1ccc(-c2ncc(OC(F)F)cn2)cc1

Papp A→B [1]: 38 ×10⁻⁶ cm/s
SMILES: O=C(NO)[C@@H]1[C@H](c2ccccc2)[C@H]1c1ccc(-c2ncc(Cl)cn2)cc1

Papp A→B [1]: < 1 ×10⁻⁶ cm/s
SMILES: O=C(NO)[C@]1(F)[C@H](c2ccccc2)[C@H]1c1ccc(-c2ncc(Cl)cn2)cc1

Papp A→B [1]: 48.7 ×10⁻⁶ cm/s
SMILES: O=C(NO)[C@]1(F)[C@H](c2ccccc2)[C@H]1c1ccc(-c2cnco2)cc1

Papp A→B [1]: 7 ×10⁻⁶ cm/s
SMILES: O=C(NO)[C@]1(F)[C@H](c2ccccc2)[C@H]1c1ccc(-c2nccc(C(F)(F)F)n2)cc1

Tmax [2]: 30 min
Vd [3]: 5.1 L/kg
AUC/dose [4]: 1900 nM·kg·h/mg
AUC/dose [5]: 640 nM·kg·h/mg
Tmax [6]: 30 min
Papp A→B [1]: 41.8 ×10⁻⁶ cm/s
AUC/dose [7]: 480 nM·kg·h/mg
Cmax/dose [8]: 180 nM·kg/mg
Tmax [9]: 15 min
Cmax/dose [10]: 780 nM·kg/mg
bioavailability [11]: 79%
Cmax/dose [12]: 290 nM·kg/mg
SMILES: O=C(NO)[C@]1(F)[C@H](c2ccccc2)[C@H]1c1ccc(-c2ncc(F)cn2)cc1

Papp A→B [1]: 37.5 ×10⁻⁶ cm/s
SMILES: Cc1cnc(-c2ccc([C@H]3[C@H](C(=O)NO)[C@@H]3c3ccccc3)cc2)nc1

Vd [13]: 10 L/kg
Tmax [2]: 60 min
AUC/dose [4]: 580 nM·kg·h/mg
AUC/dose [5]: 300 nM·kg·h/mg
Tmax [6]: 30 min
Papp A→B [1]: 19.2 ×10⁻⁶ cm/s
AUC/dose [7]: 660 nM·kg·h/mg
Cmax/dose [8]: 150 nM·kg/mg
Tmax [9]: 15 min
Cmax/dose [10]: 120 nM·kg/mg
bioavailability [11]: 100%
Cmax/dose [12]: 56 nM·kg/mg
SMILES: O=C(NO)[C@]1(F)[C@H](c2ccccc2)[C@H]1c1ccc(-c2ncc(OC(F)F)cn2)cc1

Vd [14]: 4.1 L/kg
Tmax [2]: 30 min
AUC/dose [4]: 830 nM·kg·h/mg
AUC/dose [5]: 330 nM·kg·h/mg
Tmax [6]: 30 min
AUC/dose [7]: 110 nM·kg·h/mg
Cmax/dose [8]: 97 nM·kg/mg
Tmax [9]: 30 min
Cmax/dose [10]: 570 nM·kg/mg
bioavailability [11]: 100%
Cmax/dose [12]: 320 nM·kg/mg
SMILES: O=C(NO)[C@@H]1[C@H](c2ccccc2)[C@H]1c1ccc(-c2ncc(F)cn2)cc1

Papp A→B [1]: 39.1 ×10⁻⁶ cm/s
SMILES: Cc1cnc(-c2ccc([C@@H]3[C@@H](c4ccccc4)[C@@]3(C)C(=O)NO)cc2)nc1

Papp A→B [1]: 36.9 ×10⁻⁶ cm/s
SMILES: Cc1cnc(-c2ccc([C@@H]3[C@@H](c4ccccc4)[C@@]3(F)C(=O)NO)cc2)nc1

Papp A→B [1]: 11.4 ×10⁻⁶ cm/s
SMILES: O=C(NO)[C@@H]1[C@H](c2ccccc2)[C@H]1c1ccc(-c2nccc(C(F)(F)F)n2)cc1
